Measured values published in ChEMBL document CHEMBL1150115, “Bioactive abietane and seco-abietane diterpenoids from Salvia prionitis” (J Nat Prod, 2002).
≈ marks a conversion by molar mass, not a printed value. Calls of active or inactive are those of the source. No cut-off for these calls is given here.

Experiments:
DNA topoisomerase 1 = target: T1, DNA topoisomerase 1 (Mus musculus, UniProt Q04750); experiment: Inhibition of topoisomerase 1 extracted from mouse EAC cells assessed as inhibition of Escherichia coli pBR322 relaxation; assay type: cell-free, Ehrlich
T1 sequence (Q04750 whole entry): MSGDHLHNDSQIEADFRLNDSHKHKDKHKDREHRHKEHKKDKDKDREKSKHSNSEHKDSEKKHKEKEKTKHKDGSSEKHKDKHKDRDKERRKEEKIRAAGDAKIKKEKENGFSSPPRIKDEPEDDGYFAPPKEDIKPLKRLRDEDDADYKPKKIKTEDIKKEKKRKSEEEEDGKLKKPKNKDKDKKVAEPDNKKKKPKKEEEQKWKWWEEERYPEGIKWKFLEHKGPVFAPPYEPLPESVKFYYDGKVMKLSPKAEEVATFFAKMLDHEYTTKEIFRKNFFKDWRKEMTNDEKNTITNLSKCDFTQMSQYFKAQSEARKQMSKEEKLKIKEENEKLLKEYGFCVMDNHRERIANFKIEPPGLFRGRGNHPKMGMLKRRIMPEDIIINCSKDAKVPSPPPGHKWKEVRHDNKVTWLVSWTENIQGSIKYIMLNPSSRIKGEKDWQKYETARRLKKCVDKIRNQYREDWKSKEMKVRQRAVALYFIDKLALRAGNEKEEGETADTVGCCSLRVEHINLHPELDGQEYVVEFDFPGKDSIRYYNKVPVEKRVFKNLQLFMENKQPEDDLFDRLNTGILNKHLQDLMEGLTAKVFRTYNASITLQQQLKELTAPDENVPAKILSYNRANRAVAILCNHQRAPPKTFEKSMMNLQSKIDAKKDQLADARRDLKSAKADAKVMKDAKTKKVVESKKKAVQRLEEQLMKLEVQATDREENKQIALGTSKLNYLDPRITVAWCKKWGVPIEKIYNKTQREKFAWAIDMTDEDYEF

Staphylococcus aureus = experiment: Antibacterial activity against Staphylococcus aureus after 18 hrs by microdilution assay; assay type: functional
How it was run: (§1)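 Broth microdilution in Mueller-Hinton broth, with cells at a set final CFU/mL density. Compounds dissolved in DMSO. Incubation at 37 °C for 18 h under aerobic conditions. Blank controls received a limited amount of DMSO under the same conditions. Read-out is MIC.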

Micrococcus luteus = experiment: Antibacterial activity against Micrococcus luteus after 18 hrs by microdilution assay; assay type: functional; how it was run: as §1
HL-60 = experiment: Cytotoxicity against human HL60 cells after 48 hr by MTT assay; assay type: functional, cell-based
SGC-7901 = experiment: Cytotoxicity against human SGC7901 cells after 48 hr by MTT assay; assay type: functional, cell-based
MKN-28 = experiment: Cytotoxicity against human MKN28 cells after 48 hr by MTT assay; assay type: functional, cell-based

With Cc1ccc2c(c1CCCC(C)(C)O)C(=O)C(=O)C(C(C)C)=C2 the IC50 (DNA topoisomerase 1) was 800 nM.

Compound CC(C)C1=CC(=O)C([C@@]2(C)CCCC(C)(C)[C@@H]2CC=O)=CC1=O has an MIC (Staphylococcus aureus) of 20 µM (≈ 6.33 µg/mL) and an MIC (Micrococcus luteus) of 15 µM (≈ 4.75 µg/mL).

For Cc1ccc2c(c1CCC(=O)C(C)(C)O)C(=O)C(=O)C(C(C)C)=C2, the IC50 (HL-60; HL-60, 48 h) was 4600 nM, the IC50 (SGC-7901; SGC-7901, 48 h) was 200 nM and the IC50 (MKN-28; MKN-28, 48 h) was 300 nM.

Cc1ccc2cc(C(C)C)c(O)c3c2c1C(=O)OC3=O was tested, and the Activity (HL-60) was “inactive”, the Activity (SGC-7901) was “inactive” and the Activity (MKN-28) was “inactive”.

C=C(C)C1CCc2c(C)ccc3c2[C@]1(O)C(=O)C(C(C)C)=C3 (some centres not stated) was tested, and the Activity (HL-60) was “inactive”, the Activity (SGC-7901) was “inactive” and the Activity (MKN-28) was “inactive”.
